The text below walks through data of ChEMBL document CHEMBL1146183, “Replacement of the N-terminal tyrosine residue in opioid peptides with 3-(2,6-dimethyl-4-carbamoylphenyl)propanoic acid (Dcp) results in novel opioid antagonists” (J Med Chem, 2006).

One experiment has as its target Mu-type opioid receptor (Rattus norvegicus, UniProt P33535). The experiment in a line: Displacement of [3H]DAMGO from mu opioid receptor in rat brain membrane. Format: cell membranes. A general note: Loss of bound radioactivity is the signal in a displacement assay; it reports binding, not function.
Experiment [1] concerns the target Delta-type opioid receptor (Rattus norvegicus, UniProt P33533). The experiment in a line: Displacement of [3H]DSLET from delta opioid receptor in rat brain membrane. Format: cell membranes.
Experiment [2] addresses Kappa-type opioid receptor (Cavia porcellus, UniProt P41144). The experiment in a line: Displacement of [3H]U-69593 from kappa opioid receptor in guinea pig brain membrane. The experiment is classed as cell membranes.
Experiment [3] is described as follows: Selectivity for rat mu opioid receptor over guinea pig kappa opioid receptor.
The target in experiment [4] is Opioid receptors; mu & delta (Rattus norvegicus) (UniProt P33533+P33535). The experiment in a line: Selectivity for mu opioid receptor over delta receptor. The experiment is classed as protein assay.
Opioid receptors; mu & delta (Rattus norvegicus), sequence (P33533 whole entry, looked up): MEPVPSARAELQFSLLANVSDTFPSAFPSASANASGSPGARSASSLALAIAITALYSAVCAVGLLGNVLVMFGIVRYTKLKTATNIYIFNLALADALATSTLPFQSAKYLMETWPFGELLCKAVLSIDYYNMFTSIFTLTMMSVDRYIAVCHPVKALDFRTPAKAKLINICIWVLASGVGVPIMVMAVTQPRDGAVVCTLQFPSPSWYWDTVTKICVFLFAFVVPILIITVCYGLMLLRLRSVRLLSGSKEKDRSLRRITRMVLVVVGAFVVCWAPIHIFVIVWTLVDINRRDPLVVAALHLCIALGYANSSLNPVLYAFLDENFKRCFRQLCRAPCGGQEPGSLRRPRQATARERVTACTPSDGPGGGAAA
Opioid receptors; mu & delta (Rattus norvegicus), sequence (P33535 whole entry, looked up): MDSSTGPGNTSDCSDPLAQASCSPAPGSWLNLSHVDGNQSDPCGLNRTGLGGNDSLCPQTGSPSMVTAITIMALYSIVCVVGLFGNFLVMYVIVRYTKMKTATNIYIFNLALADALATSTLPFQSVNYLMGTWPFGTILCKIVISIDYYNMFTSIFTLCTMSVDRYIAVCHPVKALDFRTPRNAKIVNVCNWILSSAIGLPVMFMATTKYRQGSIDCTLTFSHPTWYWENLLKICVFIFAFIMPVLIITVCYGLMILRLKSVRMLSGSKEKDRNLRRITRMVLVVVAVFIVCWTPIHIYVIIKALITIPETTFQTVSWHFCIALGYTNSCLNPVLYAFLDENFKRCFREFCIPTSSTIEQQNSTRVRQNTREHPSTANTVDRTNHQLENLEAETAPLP
Experiment [5] has as its target Mu-type opioid receptor (Cavia porcellus) (UniProt P97266). Briefly: Activity at mu opioid receptor assessed as antagonizing effect against TAPP by GPI assay. The experiment is classed as functional. Put shortly:
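Antagonism of the µ agonist TAPP measured in guinea pig ileum (GPI) preparation; Ke determined, reported as mean of three to six determinations.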

Experiment [6] has as its target Kappa-type opioid receptor (Cavia porcellus) (UniProt P41144). Briefly: Activity at kappa opioid receptor assessed as antagonizing effect against U50,488 by GPI assay. The experiment is classed as functional. Put shortly:
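Antagonism of the κ agonist U50,488 measured in guinea pig ileum (GPI) preparation; Ke determined, reported as mean of three to six determinations.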

Experiment [7] deals with Delta-type opioid receptor (Mus musculus) (UniProt P32300). The experiment in a line: Activity at delta opioid receptor assessed as antagonizing effect against DPDPE by MVD assay. The experiment is classed as functional. Put shortly: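 Antagonism at δ receptors measured in mouse vas deferens (MVD) preparation; Ke determined, reported as mean of three to six determinations.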
Delta-type opioid receptor (Mus musculus), sequence (P32300 whole entry): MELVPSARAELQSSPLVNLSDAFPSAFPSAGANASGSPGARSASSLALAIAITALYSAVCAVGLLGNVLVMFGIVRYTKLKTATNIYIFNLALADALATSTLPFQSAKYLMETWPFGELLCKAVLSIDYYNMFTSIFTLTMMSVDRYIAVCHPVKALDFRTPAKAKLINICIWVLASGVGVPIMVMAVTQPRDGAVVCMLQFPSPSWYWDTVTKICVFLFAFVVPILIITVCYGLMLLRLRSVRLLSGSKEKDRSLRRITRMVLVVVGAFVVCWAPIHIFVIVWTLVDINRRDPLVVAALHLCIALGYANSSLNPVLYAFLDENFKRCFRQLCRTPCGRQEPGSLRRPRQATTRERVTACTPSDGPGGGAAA

Experiment [8] deals with Opioid receptor (mu and kappa) (Cavia porcellus) (UniProt P41144+P97266). Briefly: Ratio of Ke for mu opioid receptor to Ke for kappa opioid receptor. The experiment is classed as protein assay.
Opioid receptor (mu and kappa) (Cavia porcellus), sequence (P41144 whole entry, looked up): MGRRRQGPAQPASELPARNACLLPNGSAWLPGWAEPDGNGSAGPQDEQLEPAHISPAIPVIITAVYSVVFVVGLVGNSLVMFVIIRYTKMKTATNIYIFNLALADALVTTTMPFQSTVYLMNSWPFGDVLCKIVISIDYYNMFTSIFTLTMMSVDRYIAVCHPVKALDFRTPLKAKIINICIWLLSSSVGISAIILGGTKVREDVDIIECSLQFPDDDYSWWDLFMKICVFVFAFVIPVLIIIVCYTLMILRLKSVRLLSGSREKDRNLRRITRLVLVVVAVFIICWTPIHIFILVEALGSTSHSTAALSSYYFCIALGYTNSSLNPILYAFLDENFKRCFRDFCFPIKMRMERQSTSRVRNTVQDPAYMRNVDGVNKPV
Opioid receptor (mu and kappa) (Cavia porcellus), sequence (P97266 whole entry, looked up): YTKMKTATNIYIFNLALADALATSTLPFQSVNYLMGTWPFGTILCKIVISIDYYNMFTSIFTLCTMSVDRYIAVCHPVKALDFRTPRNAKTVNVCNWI
Experiment [9] in a line: Ratio of Ke for guinea pig mu opioid receptor to Ke for mouse delta opioid receptor.

Mu-type opioid receptor, sequence (P33535 whole entry): as the sequence (P33535 whole entry, looked up) above
Kappa-type opioid receptor, sequence (P41144 whole entry): as the sequence (P41144 whole entry, looked up) above
Delta-type opioid receptor, sequence (P33533 whole entry): as the sequence (P33533 whole entry, looked up) above
Mu-type opioid receptor (Cavia porcellus), sequence (P97266 whole entry): as the sequence (P97266 whole entry, looked up) above
Kappa-type opioid receptor (Cavia porcellus), sequence (P41144 whole entry): as the sequence (P41144 whole entry, looked up) above

The Ki is a measure of affinity in units of concentration, obtained from inhibition or displacement. Low readings indicate higher affinity, high ones lower affinity. On to `CC[C@H](C)[C@H](NC(=O)[C@H](CCCNC(=N)N)NC(=O)[C@H](CCCNC(=N)N)NC(=O)[C@H](CC(C)C)NC(=O)[C@H](Cc1ccccc1)NC(=O)CNC(=O)CNC(=O)CCc1c(C)cc(C(N)=O)cc1C)C(=O)N[C@@H](CCCNC(=N)N)C(=O)N1CCC[C@H]1C(=O)N[C@@H](CCCCN)C(N)=O`, for which the Ki worked out at 44.9 nM on Mu-type opioid receptor, 129 nM in experiment [1] and 32 nM in experiment [2].
`Cc1cc(O)cc(C)c1CCC(=O)NC1CSSCC(C(N)=O)NC(=O)[C@H](Cc2ccc([N+](=O)[O-])cc2)NC(=O)CNC1=O` (stereo in doubt): the Ki at Mu-type opioid receptor is 4.79 nM; in [1], 11.6 nM; in experiment [2], 299 nM. Besides, the Ratio Ki in experiment [3] came to 62; in [4], 2. The Ke was found to be 3.68 nM in experiment [5], 22.6 nM in experiment [6] and 63.3 nM in [7]. Further, the results for the Ratio Ke in experiment [8] and in experiment [9] were 6 and 17, respectively.
As for `Cc1cc(C(N)=O)cc(C)c1CCC(=O)NC1CSSCC(C(N)=O)NC(=O)[C@H](Cc2ccc([N+](=O)[O-])cc2)NC(=O)CNC1=O` (stereo in doubt), the Ki on Mu-type opioid receptor is 2.84 nM; in [1], 25.8 nM; in experiment [2], 980 nM. Further, the Ratio Ki in experiment [3] turned out to be 345; in experiment [4], 9. In addition, the Ke was found to be 3.92 nM in experiment [5], 74.1 nM in [6] and 176 nM in experiment [7]. The Ratio Ke in [8] is 19; in experiment [9], 45.
